Series [1] deals with T1, Cannabinoid receptor 1 (Homo sapiens, UniProt P21554). Type of series: functional, cell-based, CHO.
For another series, the target named is Cannabinoid receptor 2 (Homo sapiens, UniProt P34972). Put plainly: Displacement of [3H]CP-55940 from human recombinant cannabinoid CB2 receptor expressed in CHO cells after 3 hrs by liquid scintillation counting. The format is cell-based. (Displacement assays read how much labelled ligand stays bound in the presence of the test substance.)
Sequence of Cannabinoid receptor 2 (P34972 whole entry): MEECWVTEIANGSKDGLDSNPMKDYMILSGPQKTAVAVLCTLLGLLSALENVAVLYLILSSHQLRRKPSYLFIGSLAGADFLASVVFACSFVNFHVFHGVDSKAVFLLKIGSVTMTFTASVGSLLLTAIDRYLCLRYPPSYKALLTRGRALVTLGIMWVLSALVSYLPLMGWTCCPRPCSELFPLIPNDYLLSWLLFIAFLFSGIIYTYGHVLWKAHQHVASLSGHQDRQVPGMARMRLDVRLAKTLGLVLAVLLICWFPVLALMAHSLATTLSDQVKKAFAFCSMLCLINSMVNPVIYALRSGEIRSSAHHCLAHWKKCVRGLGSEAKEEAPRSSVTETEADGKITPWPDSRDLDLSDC
Series [2] has as its target T1, Cannabinoid receptor 1. Put plainly: biochemical. The format is cell-based, CHO.
For series [3], the system named is Rattus norvegicus. Nature of the series: Antiobesity activity in diet-induced obese Sprague-Dawley rat assessed as reduction in final body weight gain at 10 mg/kg, po SID after 12 days. Also noted: dose 10 mg/kg. Type of series: functional, organism-based. An outline of the steps: (§1)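 Male DIO rats (HFD from weaning, 60% kcal fat; used at 12-16 weeks, conditioned to water gavage 5 days), individually caged, n = 11-12/group. Oral gavage 10 mg/kg daily for 12 days, 1 h before dark cycle, in 0.5% carboxymethyl cellulose/water (2 mL/kg) vs vehicle. Food intake and body weight recorded daily; Student's t-test.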

Series [4] relates to Rattus norvegicus. Nature of the series: Antiobesity activity in diet-induced obese Sprague-Dawley rat assessed as reduction in food intake at 10 mg/kg, po after 18 hrs. Further details: scale not given: the % may be the effect or the level left. The format is functional. An outline of the steps:
(§2)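 Male DIO Sprague-Dawley rats (HFD from weaning), randomized n = 14/group, individually caged. Single oral dose 10 mg/kg in 0.5% carboxymethyl cellulose (2 mL/kg) 1 h before dark onset. Preweighed pelleted food reweighed at 3 h and overnight (18 h) postdose for cumulative intake vs vehicle.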

For series [5], the target named is T1, Cannabinoid receptor 1. Put plainly: Inverse agonist activity at human cannabinoid CB1 receptor expressed in CHO cells assessed as inhibition of forskolin-stimulated cAMP accumulation after 60 mins. The format is functional, cell-based.
In series [6] the test system is Rattus norvegicus. Nature of the series: Antiobesity activity in diet-induced obese Sprague-Dawley rat assessed as reduction in food intake at 10 mg/kg, po after 3 hrs. Type of series: functional. Also noted: scale not given: the % may be the effect or the level left. An outline of the steps: as §2
Series [7] can be described thus: Plasma half life in Sprague-Dawley rat at 10 mg/kg, po. Type of series: ADME, organism-based. Also noted: dose 10 mg/kg, route oral. An outline of the steps: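 Male Sprague–Dawley rats fasted overnight, single oral dose 10 mg/kg. Blood collected at various time points into lithium heparin, plasma stored at -20 °C, extracted by protein precipitation and quantified by LC/MS/MS; n = 5 rats/group.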

In series [8] the test system is Rattus norvegicus. Put plainly: Antiobesity activity in diet-induced obese Sprague-Dawley rat assessed as body weight progression at 10 mg/kg, po SID up to 12 days. Type of series: functional, organism-based. Also noted: dose 10 mg/kg. An outline of the steps: as §1

The source made the active and inactive calls. The calls are words filed in the database; no cut-off is given here.

T1 sequence (P21554 whole entry): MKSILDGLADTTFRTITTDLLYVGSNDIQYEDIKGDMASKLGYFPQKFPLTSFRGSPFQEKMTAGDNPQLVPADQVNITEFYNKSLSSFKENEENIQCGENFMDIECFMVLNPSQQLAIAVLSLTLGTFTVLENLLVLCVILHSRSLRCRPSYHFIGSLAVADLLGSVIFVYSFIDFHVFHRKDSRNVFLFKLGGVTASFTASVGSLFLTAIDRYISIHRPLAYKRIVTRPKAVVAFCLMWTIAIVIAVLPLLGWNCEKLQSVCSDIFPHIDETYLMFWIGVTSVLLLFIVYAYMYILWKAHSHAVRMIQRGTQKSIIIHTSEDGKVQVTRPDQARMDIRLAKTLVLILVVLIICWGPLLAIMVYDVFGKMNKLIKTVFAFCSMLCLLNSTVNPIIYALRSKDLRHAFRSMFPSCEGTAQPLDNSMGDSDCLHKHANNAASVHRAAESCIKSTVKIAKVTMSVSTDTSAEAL

On to `O=C(NC1CCCCC1)N1CCN(C(c2ccccc2)c2ccc(Cl)cc2Cl)CC1` (centres undefined), for which the IC50 – broadly, the midpoint of a concentration-inhibition curve – against Cannabinoid receptor 1 [1] was 9.2 nM. Besides, the inhibition constant (Ki) (usually a measure of affinity in units of concentration, obtained from inhibition or displacement) at Cannabinoid receptor 2 is 432 nM; at Cannabinoid receptor 1 [2], 1.6 nM.
`O=C(NC1CCCCC1)N1CCN(C(c2ccccc2)c2c(Cl)cccc2Cl)CC1` (centres undefined): the 50% inhibitory concentration (IC50) against Cannabinoid receptor 1 [1] turned out to be 55 nM. Besides, the values for the Ki on Cannabinoid receptor 2 and at Cannabinoid receptor 1 [2] were 831 nM and 2.2 nM, respectively.
As for `Cc1ccc(C(c2ccc(Cl)cc2Cl)N2CCN(C(=O)NC3CCCCC3)CC2)cc1` (centres undefined), the outcome in the series with Rattus norvegicus [3] and in the series with Rattus norvegicus [8] was Active. The Activity with Rattus norvegicus [4] was 22%; with Rattus norvegicus [6], 39%. Further, the EC50 (usually the concentration needed to bring the measured effect to its halfway point) on Cannabinoid receptor 1 [5] turned out to be 0.87 nM. The compound further registered an IC50 against Cannabinoid receptor 1 [1] of 2.7 nM. The figures for the inhibition constant (Ki) at Cannabinoid receptor 2 and on Cannabinoid receptor 1 [2] were 329 nM and 0.15 nM, respectively. Moreover, the half-life (usually how long it takes for the measured level to halve) in series [7] is 2.4 h.
For `O=C(C1CCCCC1)N1CCN(C(c2ccccc2)c2ccc(Cl)cc2Cl)CC1` (centres undefined), the IC50 against Cannabinoid receptor 1 [1] came to 9.3 nM. Moreover, the Ki amounted to 2930 nM at Cannabinoid receptor 2 and 5.8 nM at Cannabinoid receptor 1 [2].
Turning to `O=C(NN1CCCCC1)N1CCN(C(c2ccccc2)c2ccc(Cl)cc2Cl)CC1` (centres undefined), the IC50 against Cannabinoid receptor 1 [1] was 4.7 nM. Besides, the Ki on Cannabinoid receptor 2 is 1040 nM; at Cannabinoid receptor 1 [2] it was 1.2 nM.
In the same order, the values of `O=C(NC1CCCCC1)N1CCN(C(c2cccc(Cl)c2)c2ccc(Cl)cc2Cl)CC1` (centres undefined) are 161 nM, 407 nM and 2.3 nM.
The matching figures for `O=C(N1CCN(C(c2ccccc2)c2ccc(Cl)cc2Cl)CC1)C12CC3CC(CC(C3)C1)C2` (centres undefined): 288 nM, 25 nM and 5.9 nM.
In the same order, the values of `O=C(NC1CCCCC1)N1CCN(C(c2ccc(C(F)(F)F)cc2)c2ccc(Cl)cc2Cl)CC1` (centres undefined) are 57 nM, 274 nM and 1.2 nM.
Regarding `O=C(NC1CCCCC1)N1CCN(C(c2ccc(F)cc2)c2ccc(Cl)cc2Cl)CC1` (centres undefined), the IC50 against Cannabinoid receptor 1 [1] was 8.1 nM. Moreover, the Ki on Cannabinoid receptor 2 stood at 159 nM; at Cannabinoid receptor 1 [2], 2.5 nM.
At Cannabinoid receptor 1 [1], `O=C(C1CCCC1)N1CCN(C(c2ccccc2)c2ccc(Cl)cc2Cl)CC1` (centres undefined) returned an IC50 of 403 nM. Besides, the inhibition constant Ki at Cannabinoid receptor 2 was 4880 nM; at Cannabinoid receptor 1 [2], 732 nM.
The matching figures for `O=C(NC1CCCCC1)N1CCN(C(c2ccc(Cl)cc2)c2ccc(Cl)cc2Cl)CC1` (centres undefined): 19 nM, 26 nM and 0.23 nM.
For `S=C(NC1CCCCC1)N1CCN(C(c2ccccc2)c2ccc(Cl)cc2Cl)CC1` (centres undefined), on Cannabinoid receptor 1 [1], the half-maximal inhibitory concentration (IC50) was determined as 18 nM. Moreover, the Ki at Cannabinoid receptor 2 is 673 nM; on Cannabinoid receptor 1 [2] it was 0.2 nM.
The compound `O=C(C1CCC1)N1CCN(C(c2ccccc2)c2ccc(Cl)cc2Cl)CC1` (centres undefined) gave an IC50 against Cannabinoid receptor 1 [1] of more than 10000 nM. The values for the Ki at Cannabinoid receptor 2 and at Cannabinoid receptor 1 [2] were 2120 nM and 291 nM, respectively.
In the case of `S=C(NC1CCCCC1)N1CCN(C(c2ccccc2)c2ccccc2)CC1`, the inhibition constant (Ki) on Cannabinoid receptor 2 was found to be 1870 nM; at Cannabinoid receptor 1 [2] it was 106 nM.
With `CCCCNC(=O)N1CCN(C(c2ccccc2)c2ccc(Cl)cc2Cl)CC1` (centres undefined), on Cannabinoid receptor 2, the inhibition constant (Ki) was 918 nM.
Take `Cc1ccc(C(c2ccc(Cl)cc2Cl)N2CCN(C(=O)NN3CCCCC3)CC2)cc1` (centres undefined): at Cannabinoid receptor 1 [1], half-maximal inhibition (IC50) required 15 nM. In addition, the inhibition constant (Ki) at Cannabinoid receptor 2 worked out at 317 nM; at Cannabinoid receptor 1 [2] it was 3 nM.
`CCCCNC(=O)N1CCN(C(c2ccccc2)c2ccccc2)CC1`: the figures for the Ki on Cannabinoid receptor 2 and at Cannabinoid receptor 1 [2] were 2830 nM and 239 nM, respectively.
On to `O=C(NC1CCCCC1)N1CCN(C(c2ccccc2)c2ccc(F)cc2Cl)CC1` (centres undefined), for which, at Cannabinoid receptor 1 [1], the midpoint of inhibition, the IC50, lay at 68 nM. Further, the Ki at Cannabinoid receptor 2 was found to be 1300 nM; on Cannabinoid receptor 1 [2], 8.1 nM.
The matching figures for `O=C(NC1CCCCC1)N1CCN(C(c2ccccc2)c2ccc(Cl)cc2F)CC1` (centres undefined): 124 nM, 526 nM and 3.1 nM.
As to `O=C(NC1CCCCC1)N1CCN(C(c2ccccc2)c2ccccc2)CC1`, the inhibition constant Ki at Cannabinoid receptor 2 came out at 2410 nM; at Cannabinoid receptor 1 [2] it was 52 nM.
Take `O=C(NC1CCCCC1)N1CCN(C(c2ccccc2)c2ccc(Br)cc2F)CC1` (centres undefined): half-maximal inhibition at Cannabinoid receptor 1 [1] (IC50) was put at 87 nM. Also, the Ki came out at 322 nM on Cannabinoid receptor 2 and 1.8 nM at Cannabinoid receptor 1 [2].
The matching figures for `O=C(NC1CCCCC1)N1CCN(C(c2ccc(Oc3ccccc3)cc2)c2ccc(Cl)cc2Cl)CC1` (centres undefined): 34 nM, 52 nM and 1.1 nM.
The matching figures for `O=C(NC1CCCCC1)N1CCN(C(c2ccccc2)c2ccc(Cl)c(Cl)c2)CC1` (centres undefined): 462 nM, 356 nM and 60 nM.
In the same order, the values of `COc1ccc(C(c2ccc(Cl)cc2Cl)N2CCN(C(=O)NC3CCCCC3)CC2)cc1` (centres undefined) are 82 nM, 290 nM and 2.6 nM.
For `O=C(N1CCOCC1)N1CCN(C(c2ccccc2)c2ccc(Cl)cc2Cl)CC1` (centres undefined), at Cannabinoid receptor 1 [1], the concentration for half-maximal inhibition (IC50) was more than 10000 nM. The Ki amounted to 618 nM at Cannabinoid receptor 2 and 111 nM at Cannabinoid receptor 1 [2].
The matching figures for `O=C(NC1CCCCC1)N1CCN(C(c2ccccc2)c2cc(Cl)ccc2Cl)CC1` (centres undefined): 43 nM, 899 nM and 5.9 nM.
Regarding `O=C(C1CCCCC1)N1CCN(C(c2ccccc2)c2ccccc2)CC1`, the Ki at Cannabinoid receptor 2 was 3050 nM; at Cannabinoid receptor 1 [2], 164 nM.
`O=C(N1CCCCC1)N1CCN(C(c2ccccc2)c2ccc(Cl)cc2Cl)CC1` (centres undefined) yielded a half-maximal inhibitory concentration (IC50) at Cannabinoid receptor 1 [1] of more than 10000 nM. For the same compound, the figures for the inhibitory constant (Ki) at Cannabinoid receptor 2 and at Cannabinoid receptor 1 [2] were 987 nM and 56 nM, respectively.

For the origin of these results see ChEMBL document CHEMBL1154878, “Discovery of benzhydrylpiperazine derivatives as CB1 receptor inverse agonists via privileged structure-based approach” (Eur J Med Chem, 2010).
